Source: PubChem (Johns Hopkins Ion Channel Center)
KCNK9 inh = inhibitors of human KCNK9 two-pore domain potassium channel; B-score at 10 µM; 1.2% of 310,000 active; HEK293 KCNK9, FluxOR thallium flux fluorescence; active compounds read low; Q9NPC2;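 active = ratio B-score over 3 SD below the library mean, with starting fluorescence within 5 SD of its mean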;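 also: negative B-score means less thallium flux so channel inhibition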
Kir21 inh = Kir2.1 (mouse) channel inhibition | HEK293-Kir2.1, FluxOR thallium flux fluorescence; active compounds read low | B-score at 10 µM | 0.85% of 310,000 active | P35561 | AID 1672;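 active = fluorescence ratio B-score at or below minus 3 SD of library scores, with starting-brightness B-score within 2 SD, cut at about -4.2 in these data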;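 also: channel flux triggered by added potassium and thallium sulfate stimulus; B-score of peak minus minimum fluorescence over baseline after thallium stimulus; more negative B-score means stronger Kir2.1 block with less thallium influx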
Target sequence (P35561 whole entry, looked up): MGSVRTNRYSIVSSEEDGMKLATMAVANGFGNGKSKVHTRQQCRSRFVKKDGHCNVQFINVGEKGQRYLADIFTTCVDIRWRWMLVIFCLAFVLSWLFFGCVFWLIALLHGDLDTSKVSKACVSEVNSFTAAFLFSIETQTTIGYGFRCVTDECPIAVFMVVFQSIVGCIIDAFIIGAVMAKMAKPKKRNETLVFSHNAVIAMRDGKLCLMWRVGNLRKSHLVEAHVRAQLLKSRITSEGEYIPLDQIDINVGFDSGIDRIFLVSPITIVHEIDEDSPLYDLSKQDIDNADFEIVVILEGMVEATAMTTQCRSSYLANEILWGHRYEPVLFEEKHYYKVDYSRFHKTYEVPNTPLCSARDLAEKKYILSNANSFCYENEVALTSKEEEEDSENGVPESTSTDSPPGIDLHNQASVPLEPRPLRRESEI
KCNK3 inh = human KCNK3 channel inhibition, primary screen; O14649; CHO-KCNK3 thallium flux, FluxOR fluorescence; active compounds read low; B-score at 10 µM; 0.84% of 340,000 active;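 active = B-score under library mean minus 4 SD, starting fluorescence ratio at most library mean plus 5 SD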;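 also: more negative B-score means stronger inhibition of thallium flux through KCNK3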
KCNQ1 block = human KCNQ1 channel inhibition. 1.3% of 310,000 active. AID 2642. P51787. CHO-K1 KCNQ1, FluxOR thallium flux fluorescence; active compounds read high. B-score at 10 µM;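 active = compounds whose thallium flux B-score, printed positive for inhibition, exceeds three library SD while starting fluorescence stays within three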;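 also: channel opened by potassium depolarization with thallium stimulus after 20 min compound exposure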
hERG protect = shields human hERG channel from block by proarrhythmic agents | CHO-hERG, FluxOR thallium flux, dofetilide IC70 present | activation (rescue from dofetilide block), less the hit threshold, % at 10 µM | 0.51% of 310,000 active;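 active = activation above the mean of controls blocked by dofetilide plus 5 SD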;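 also: thallium influx through hERG after potassium depolarization seen as dye fluorescence rise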
KCNQ1 pot = human KCNQ1 channel potentiation or activation; CHO-K1 KCNQ1, thallium flux FluxOR fluorescence; active compounds read high; B-score at 10 µM; 0.35% of 310,000 active; AID 2648;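 active = fluorescence ratio B-score, a plate-corrected score, at least three library SD, with initial intensity B-score within 5 SD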
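Assay system: CHO-K1 cells stably expressing KCNQ1. Medium: assay buffer for compound exposure, DMSO matched across wells. Timing: 37 °C overnight plating, 90-min dark dye load, 20-min compound pretreatment. Signal: kinetic FluxOR fluorescence, 10 s baseline plus 110 s post-stimulus.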
KCNK9 block conf = confirmation of human KCNK9 potassium channel inhibitors | shares compounds with KCNK9 inh | 43% of 4,900 active | inhibition, % at 10 µM | HEK293 KCNK9 cells, FluxOR thallium flux fluorescence;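 active = thallium signal inhibited by more than 5 SD of the compound-free buffer control wells, on both duplicate plates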;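 also: 0% = assay buffer control wells without compound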
Kir2-1 spec = tests whether KCNK9 modulators also affect mouse Kir2.1; shares compounds with KCNK9 inh; 4% of 4,900 active; Kir2.1 cells, FluxOR thallium flux fluorescence; AID 492993; inhibition, % at 10 µM;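 active = thallium signal drop more than 5 SD beyond the mean of the no-compound control wells, seen in both duplicate plates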;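 also: signal is fluorescence rise after thallium addition divided by baseline fluorescence; plate controls were assay buffer only for no effect and full block by chlorpromazine control for full effect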
HEK293 Tl ctr = second counter-screen for KCNK9 modulators: effect in non-induced cells; 40% of 4,900 active; inhibition, % at 10 µM; shares compounds with KCNK9 inh; non-induced KCNK9-HEK293, FluxOR thallium flux;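 active = thallium signal drop beyond 5 SD of the untreated control mean, on both duplicate plates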;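 also: plate controls were buffer only IC0 wells for no effect and SID17386958 at its maximal inhibitory level for full effect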
Starred values were filed as active, the others as inactive. Only some compounds are listed: those with a hit (about 3.8% of all), similar ones and a draw of the others.

CCOC(=O)c1ccc(CC(=O)c2ccc(O)cc2O)o1 was read as KCNK9 inh inactive, Kir21 inh -0.26, KCNK3 inh inactive, KCNQ1 block inactive, hERG protect -7 and KCNQ1 pot inactive.
CC[C@H](C)[C@@H](CNC)NC[C@@H](Cc1ccc(O)cc1)NCC(C)(C)C was read as KCNK9 inh inactive, Kir21 inh 0.63, KCNK3 inh inactive, KCNQ1 block inactive, hERG protect -10 and KCNQ1 pot inactive.
Screening CCc1cc2c(=O)oc(-c3ccc(Br)cc3)nc2s1 returned KCNK9 inh inactive, Kir21 inh -0.02, KCNK3 inh inactive, KCNQ1 block inactive, hERG protect -4 and KCNQ1 pot inactive.
Screening Oc1ccc(Br)cc1CNc1cccc2cccnc12 returned KCNK9 inh -13*, Kir21 inh 0.02, KCNK3 inh inactive, KCNQ1 block inactive, hERG protect -11, KCNQ1 pot inactive, KCNK9 block conf 52%*, Kir2-1 spec inactive and HEK293 Tl ctr 40%*.
For Cc1ccc(N(C(=O)c2snc(C(N)=O)c2N)C(C(=O)NCc2ccccc2)c2ccncc2)c(C)c1 (configuration not stated) the results were KCNK9 inh inactive, Kir21 inh -0.67, KCNK3 inh inactive, KCNQ1 block inactive, hERG protect -19 and KCNQ1 pot inactive.
`CCCCC(=O)Nc1cccc(NC(=O)c2ccc(Br)o2)c1` gave KCNK9 inh -8.5*, Kir21 inh -0.81, KCNK3 inh inactive, KCNQ1 block inactive, hERG protect -18, KCNQ1 pot inactive, KCNK9 block conf 43%*, Kir2-1 spec inactive and HEK293 Tl ctr inactive.
For O=C(NCc1ccccc1)c1ccc(C(=O)N(C2CCCCC2)C2CCCCC2)cc1 the results were KCNK9 inh -8.9*, Kir21 inh 0.98, KCNK3 inh inactive, KCNQ1 block inactive, hERG protect -3, KCNQ1 pot inactive, KCNK9 block conf inactive, Kir2-1 spec inactive and HEK293 Tl ctr 32%*.
`Cc1ccc(CN(C)C(=O)c2cc(COc3cccc(C(F)(F)F)c3)on2)o1` gave KCNK9 inh inactive, Kir21 inh -4.6*, KCNK3 inh inactive, KCNQ1 block inactive, hERG protect -13, KCNQ1 pot inactive, KCNK9 block conf inactive, Kir2-1 spec inactive and HEK293 Tl ctr 32%*.
For COCCN(CCOc1cc(C)cc(C)c1)Cc1ccc(Cl)cc1 the results were KCNK9 inh inactive, Kir21 inh -1.9, KCNK3 inh inactive, KCNQ1 block inactive, hERG protect -9, KCNQ1 pot inactive, KCNK9 block conf inactive, Kir2-1 spec inactive and HEK293 Tl ctr inactive.
For O=C(c1ccc(Cl)c(S(=O)(=O)N2CCOCC2)c1)N(c1ccccn1)C1CCCCC1 the results were KCNK9 inh inactive, Kir21 inh -0.73, KCNK3 inh inactive, KCNQ1 block inactive, hERG protect -4, KCNQ1 pot inactive, KCNK9 block conf inactive, Kir2-1 spec inactive and HEK293 Tl ctr inactive.
For O=C(CC(CC(=O)c1ccccc1)C(=O)O)c1ccccc1 the results were KCNK9 inh inactive, Kir21 inh 0.09, KCNK3 inh inactive, KCNQ1 block inactive, hERG protect -15 and KCNQ1 pot inactive.
`CCOC(=O)C1(CCc2ccccc2)CCN(Cc2cc(OC)c(OC)cc2OC)CC1` gave KCNK9 inh inactive, Kir21 inh -0.52, KCNK3 inh inactive, KCNQ1 block inactive, hERG protect -14, KCNQ1 pot inactive, KCNK9 block conf inactive, Kir2-1 spec inactive and HEK293 Tl ctr inactive.
